STK33 kinase inh: inhibitors of purified STK33 kinase, primary screen, biochemical, ADP-Glo luminescence, homogeneous, cell-free. Serine/threonine-protein kinase 33 (Homo sapiens), Q9BYT3. MBP phosphorylation. inhibition, % at 10 µM. hit rate 0.073% among 320,000;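 active means inhibition at or above 25%, using the most active replicate where run in duplicate; inactive means inhibition below 25%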
GSK3B inh: human GSK3beta kinase inhibitors, primary screen, biochemical, cell-free homogeneous, HTS. Glycogen synthase kinase-3 beta (Homo sapiens), P49841. GST-GSK3beta kinase, ADP-Glo luminescence, 60 min; stronger effect = lower value. activity score (negative = inhibition), % at 10 µM. hit rate 0.038% among 300,000. AID 2097, 2009;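 active means more than half of replicate wells score below -50%, meaning over 50% inhibition versus plate controls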;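 further: 0% = median DMSO wells and -100% = median GW8510 positive control wells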
Target sequence (P49841 whole entry, looked up): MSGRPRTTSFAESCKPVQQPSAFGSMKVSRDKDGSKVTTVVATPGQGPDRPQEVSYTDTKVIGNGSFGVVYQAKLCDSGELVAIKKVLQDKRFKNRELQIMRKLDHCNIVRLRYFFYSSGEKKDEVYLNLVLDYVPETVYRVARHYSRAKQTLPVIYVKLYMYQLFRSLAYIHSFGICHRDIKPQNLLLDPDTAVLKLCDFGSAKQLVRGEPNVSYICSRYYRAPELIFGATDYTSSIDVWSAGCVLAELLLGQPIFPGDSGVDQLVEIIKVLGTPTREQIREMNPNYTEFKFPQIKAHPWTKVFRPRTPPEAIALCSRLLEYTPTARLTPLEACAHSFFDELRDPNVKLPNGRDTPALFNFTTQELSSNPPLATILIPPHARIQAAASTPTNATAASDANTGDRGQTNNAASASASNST
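Test system: GST-tagged human GSK3beta kinase, cell-free; evaluation: activity score scaled between in-plate DMSO and GW8510 controls; measured by: ADP-Glo luminescence; incubation: 60 min reaction, RT; benchmarks: DMSO and 20 µM GW8510; reagent: peptide substrate plus 25 µM ATP (final); medium: Tris/MgCl2 kinase buffer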
GSK3A inh: blockers of GSK3A enzyme activity – biochemical, luminescence, cell-free homogeneous, HTS, primary screen; Glycogen synthase kinase-3 alpha (Homo sapiens), P49840; GSK-3 alpha kinase, ADP-Glo luminescence, 60 min; inhibition, % at 10 µM; hit rate 0.1% among 320,000; AID 2650, 2010;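 active means more than half of replicates show inhibition above 20%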;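 further: GST-tagged GSK-3 alpha with peptide substrate and 25 µM ATP; 0% = DMSO neutral wells and 100% = GW8510 positive control wells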
CDK5 inh: inhibitors of human CDK5/p35 kinase, primary screen, biochemical, single concentration; hit rate 0.01% among 330,000; Recombinant CDK5/p35, ADP-Glo luminescence, 60 min; AID 488839, 2010; inhibition, % at 10 µM; Cyclin-dependent kinase 5 (Homo sapiens) + Cyclin-dependent kinase 5 activator 1 (Homo …;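 active means highest replicate inhibition of at least 50% and at least 75% of replicates reaching 50%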;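 further: plate controls were DMSO neutral control for no effect and GW8510 at 10 µM for full effect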
Dyrk1A ADPGlo: rat Dyrk1A kinase inhibitors, primary screen, biochemical, single point, plate reader. inhibition, % at 12.5 µM. ADP-Glo luminescence, NFATc1 peptide. hit rate 0.43% among 310,000; in the data active means inhibition above about 50%;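 further: plate controls were vehicle with enzyme for no effect and no enzyme for full effect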
* hit, by the source's call; . = no result given. The sample as a whole holds a higher share of hits than the screen did.

SMILES	STK33 kinase inh	GSK3B inh	GSK3A inh	CDK5 inh	Dyrk1A ADPGlo
Cn1c(N=Nc2ccccc2)nc2ccccc21	34*	-22	27	38	29
CN1N=C(C(=O)N=c2sc3ccccc3n2C)CCC1=O	.	.	.	4	7
Nc1nonc1-n1nnc(C(=O)N/N=C/c2ccc(O)cc2)c1CN1CCCCCC1	0	-64*	83*	-1	11
Cc1ccccc1CSc1nnc(-c2ccncc2)o1	-1	-55*	53*	0	29
C#CCOCCOCCOCCNc1nc(N2CCN(C(=O)CCCCCCCCCCNC(=O)[C@H]([C@@H](C)CC)n3cc(CCCCN=C(N)N)nn3)CC2)nc(N2CCN(C(=O)CCCCCCCCCCNC(=O)[C@H]([C@@H](C)CC)n3cc(CCCCN=C(N)N)nn3)CC2)n1	31*	.	7	.	.
O=C(CCOc1cccc(Br)c1)Nc1ccc(F)c(S(=O)(=O)N2CCOCC2)c1	.	.	.	0	12
Cc1cc(NC(=O)/C(C#N)=C\c2ccc(-c3ccc(SC(F)F)cc3)o2)n(-c2ccccc2)n1	.	.	.	0	-1
COc1ccc(CC(=O)Nc2ncc([N+](=O)[O-])s2)cc1OC	-1	-45	75*	9	44
CN(C)CCCNc1ccc(-c2cc(Nc3cccc(Cl)c3)ncn2)cn1	5	-86*	36	7	17
O=c1[nH]c(=S)[nH]cc1Oc1ccc(Cl)cc1	.	.	.	3	-4
c1ccc(C2=Nn3c(nnc3-c3cccs3)SC2)cc1	-2	1	-4	0	.
Cn1nnnc1Sc1ncnc2scc(-c3cccs3)c12	1	.	5	5	59*
Cn1nnnc1Sc1ncnc2scc(-c3ccc(-c4ccccc4)cc3)c12	-1	.	2	0	-1
O=C(O)Cn1cc(/C=N/Nc2ccc([N+](=O)[O-])cn2)c2ccccc21	10	-41	63*	5	18
COc1ccc(C(=Cc2cc(OC)c(OC)cc2[N+](=O)[O-])C(=O)O)cc1	.	.	.	-2	.
O=c1oc2cc(O)ccc2c2c1CCCC2	5	-47	56*	2	36
CC1CN(C=O)CC(C)N1CCN1C(C)CN(C=O)CC1C (stereo unspecified)	.	.	.	3	-3
COCCNC(=O)C(OC(=O)c1ccco1)c1ccc(OC)cc1 (stereo unspecified)	.	.	.	0	0
O=C(O)c1cc(-c2ccc(/C=N/Nc3ccc([N+](=O)[O-])cn3)o2)ccc1Cl	.	-63*	.	7	38
CC(C)C[C@H]1CNC(=O)C(=O)N1CC1CCN(CC2CCC(C(C)(C)C)CC2)CC1 (stereo partly specified)	.	.	.	-1	.
Cc1oc2c(Cl)c(Cl)c(O)c(CN(C)C)c2c1C(=O)c1ccc(Cl)cc1	-1	7	70*	0	15
NC1=NC(=O)/C(=C\c2ccco2)S1	3	-1	3	2	47
CC(=O)N(C)c1ccc(N=Cc2c(O)ccc3ccccc23)cc1	62*	-2	1	1	-4
N#CC(C#N)=C1c2cc(S(N)(=O)=O)ccc2-c2ccc(S(N)(=O)=O)cc21	.	.	.	-1	10
CSc1ccc(C(=O)Nc2cc(S(=O)(=O)N3CCOCC3)ccc2N2CCOCC2)cc1[N+](=O)[O-]	.	.	.	1	.
SMILES	STK33 kinase inh	GSK3B inh	GSK3A inh	CDK5 inh	Dyrk1A ADPGlo
O=c1c(/C=N/O)c(Nc2ccccc2)nc2ccccn12	57*	2	2	-1	.
c1ccc(-c2nc3ccccc3c3nncn23)cc1	-1	3	0	-2	-6
CCC(C)N=Cc1c(Nc2ccccc2)nc2c(C)cccn2c1=O (stereo unspecified)	1	0	0	-1	-5
CC(C)C[C@H]1CNC(=S)N1CC1CCN(CCCCc2ccccc2)CC1	.	.	.	0	.
COC1=CC(=O)OC(c2ccco2)C1 (stereo unspecified)	.	.	.	-2	1
COc1cc(/C=N/Nc2ccc(C(F)(F)F)cn2)cc(OC)c1O	.	-25	.	2	8
O=C(O)C1OC(Oc2c(-c3ccc(O)c(O)c3)oc3cc(O)cc(O)c3c2=O)C(O)C(O)C1O (stereo unspecified)	1	0	6	.	.
O=C(Nc1c(C(=O)O)oc2ccc(Br)cc12)c1ccccc1	0	0	75*	-1	2
COc1ccc(OC)c(Nc2nc(N)c([N+](=O)[O-])c(NC3CCCCC3)n2)c1	0	3	2	0	3
Cc1cccc(-c2ccc3c(c2)C2CC3CCN2Cc2ccc3c(c2)OCO3)c1 (stereo unspecified)	.	.	.	1	.
CC1(C)OC(=O)C(=Cc2ccc(-c3ccc(S(N)(=O)=O)cc3)o2)C(=O)O1	-1	0	-1	0	-1
NS(=O)(=O)c1ccc2c(c1)C(=NO)c1cc(S(N)(=O)=O)ccc1-2	72*	2	-1	0	6
Nc1c(O)ccc2c1C(=O)c1ccccc1C2=O	35*	-13	30	.	.
COc1cc2c(c(OC)c1OC)C(=O)CO2	.	.	.	1	.
NC(=O)c1sc2nc(-c3ccco3)ccc2c1N	27*	-9	13	1	47
CC(C)(C)Sc1ccc(/C=N/O)cc1[N+](=O)[O-]	2	-36	55*	15	42
CCOC(=O)c1c(N/C=C(\C#N)c2nc(-c3ccc(OC(C)=O)cc3)cs2)sc2c1CCC2	.	.	.	1	12
O=C(Nc1ccccc1C(=O)O)c1cccc(C(=O)Nc2ccccc2C(=O)O)c1	57*	5	-5	-1	6
O=C(O)c1ccc(N=Nc2c(O)[nH]c3ccc(Br)cc23)cc1	1	2	64*	-4	9
NCCCNc1nc(N)c([N+](=O)[O-])c(NC2CCCCC2)n1	2	1	73*	-1	8
N=C1CCC(=N)c2c1c(O)c1ccccc1c2O	33*	1	21	2	40
c1ccc(CNc2ncnc3scc(-c4cccs4)c23)nc1	11	-37	57*	-4	25
CN1CCCC1CCNc1ccc2oc3ccccc3c(=O)c2c1 (stereo unspecified)	39*	-1	3	.	.
CNC(=O)NC(=O)CSc1nc(-c2cccs2)c(C#N)c(=O)[nH]1	.	-75*	.	1	6
O=C(N/N=C/c1cn(-c2ccccc2)nc1-c1cccnc1)c1cccnc1	-1	-2	0	-3	-1
COC(=O)[C@]1(C)N[C@H](c2ccc(-c3cccc(Cl)c3)cc2)[C@@H]2C(=O)N(C)C(=O)[C@@H]21	0	.	-2	1	9
O=C1C(c2ccncc2)=C(O)c2ccccc21	27*	-2	4	3	-2
CCN(C(=O)COC(=O)c1c(NC(C)=O)sc(C)c1C)c1c(N)n(Cc2ccccc2)c(=O)[nH]c1=O	.	.	.	-1	-5
CCN(CC)Cc1c(C(=O)N/N=C/c2ccc(C)o2)nnn1-c1nonc1N	0	-1	32	0	-2
CC1CCC(CC(=O)O)(C(=O)O)CC1 (stereo unspecified)	.	.	.	-2	-1

Compound activity (PubChem BioAssay)
